HIV Rev-RRE inh – inhibitors of HIV-1 Rev-RRE RNA interaction; Rev peptide-RRE RNA binding, FRET; P05866; 97,000 compounds, 0.79% hits; inhibition, % at 8 µM;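 active = inhibition above the screen-wide mean plus 3 SD, cut at about 35% in these data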;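 note: 0% = median DMSO wells and 100% = median Neomycin B control wells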
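Test system – labelled RRE RNA duplex and labelled Rev peptide · Reagent – labelled Rev peptide · Doses – one concentration, 8 µM nominal · Incubation – 5 + 15 min at 25 °C · Signal – FRET fluorescence readout · Read-out basis – % inhibition of FRET ratio versus controls · Control set – DMSO wells as 0% and neomycin B wells as 100% inhibition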
Cav3 T inh – inhibitors of human Cav3.2 T-type calcium channel | Cav3.2-expressing cells, Fluo-4 calcium fluorescence FDSS; hits give low values | B-score at 10 µM | 100,000 compounds, 4% hits | AID 449739;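 active = single-dose well whose peak fluorescence ratio is a statistical outlier from its plate by either plate-standardised score or position-corrected B-score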
CYP2C19 activ – cytochrome P450 2C19 (human) activation. P33261. recombinant CYP2C19, luciferin-H EGE luminescence; hits give high values; 0 = fully inhibited enzyme, 1 = untreated enzyme. activation factor at 5 µM. 96,000 tested, under 10 active. AID 1025;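 active = activation factor of at least 2 at 5 µM in the primary screen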;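 note: 0 = wells with 2.5 mM tranylcypromine and 1 = vehicle-only wells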
CYP2C19 inh – blocks human cytochrome P450 2C19; 96,000 compounds, 21% hits; AID 778; CYP2C19 Supersomes, luciferin-H EGE luminescence, 30 min; inhibition, % at 5 µM; P33261;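 active = CYP2C19 inhibition above a set limit at 5 µM in the primary screen, cut at about 50% in these data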;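 note: plate controls were negative control wells for no effect and 2.5 mM tranylcypromine positive control for full effect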
CYP2C9 act – activators of human CYP2C9. P11712. recombinant CYP2C9, luciferin-H conversion, luminescence; hits give high values; factor 1 = untreated enzyme, 0 = blocked. activation factor at 5 µM. 96,000 compounds, 1.4% hits. AID 1024;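 active = activation factor of 2 or more for CYP2C9 at a 5 µM dose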;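 note: 0 = sulfaphenazole-blocked wells and 1 = vehicle-only wells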
CYP2C9 inhib – blocks human cytochrome P450 2C9. P11712. CYP2C9 Supersomes, luciferin-H conversion, luminescence. inhibition, % at 5 µM. 96,000 compounds, 20% hits;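 active = blocking of liver enzyme CYP2C9 beyond about 50% at 5 µM, limit read from the data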
The depositor's hits bear a star; · = no result given. The list is not random: actives were taken first. Their share in the collection is about 27%.

SMILES	HIV Rev-RRE inh	Cav3 T inh	CYP2C19 activ	CYP2C19 inh	CYP2C9 act	CYP2C9 inhib
CCn1c(SCC(=O)Nc2sc3c(c2C#N)CCCC3)nnc1-c1ccco1	-3	0.46	0.9	15	0.4	55*
Cc1ccc(Cn2ncc3c(N4CCOCC4)ncnc32)cc1	-2	0.81	0.9	14	1.1	-11
CCn1ncc(/C=C/C(=O)NCc2cnn(C)c2C)c1C	4	0.68	1.2	-16	1.1	-14
CC(C)Cn1c(Br)nc2c1c(=O)n(CCC#N)c(=O)n2C	4	·	1	1	1.1	-8
c1ccc(Nc2nc(-c3cccs3)cs2)nc1	2	-5*	·	·	·	·
COc1ccc(/C=N\NS(=O)(=O)c2ccc(Br)cc2)cc1COc1ccccc1[N+](=O)[O-]	7	-1.7	·	·	·	·
CC1CCN(S(=O)(=O)c2ccc(Oc3ccc([N+](=O)[O-])cc3)cc2)CC1	11	·	0.7	25	0.6	43
Cc1nnc(NC(=O)CSc2nnnn2Cc2ccccc2)s1	3	0.26	1	-2	0.1	86*
CCNc1ccccc(C(=O)/C=C/c2ccc3c(c2)OCO3)c1=O	55*	0.41	0.1	85*	0.6	37
Cc1cc2oc(=O)cc(COC(=O)c3n[nH]c4ccccc34)c2cc1C	8	·	0.9	14	0.2	76*
CCN(CC)c1ccc(N2C(=O)c3ccccc3C2=O)cc1	·	-0.36	1.2	-19	1.2	-19

High-throughput results: PubChem, several laboratories
